Screening data (PubChem BioAssay)
STAT3 inh: inhibitors of IL-6 induced STAT3 signaling; U3A cells, IL-6 STAT3-luciferase reporter, luminescence; host cell line lacks STAT1; inhibition, % at 5.5 µM; 190,000 tested, 0.89% active;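 active = inhibition above the mean inhibition across all screened compounds plus 3 SD, cut at about 44% in these data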;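 note: 0% = DMSO only wells and 100% = 100 µM nifuroxazide control wells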
HSP90 inh: blocks HSP90-mediated luciferase refolding in reticulocyte lysate. Rabbit reticulocyte lysate, luciferase refolding luminescence, 3 h. inhibition, % at 5.6 µM. 290,000 tested, 0.91% active;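 active = inhibition above the screen-wide mean plus 3 SD, computed separately per campaign, cut at about 16% in these data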;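 note: 0% = DMSO wells and 100% = 60 µM geldanamycin wells; inhibitors lower the luminescence because luciferase stays unfolded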
STAT1 blocker: inhibitors of IFN-gamma induced STAT1 signaling | NIH 3T3 STAT1-luciferase reporter, luminescence | inhibition, % at 5.5 µM | 200,000 tested, 0.35% active | AID 920;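 active = inhibition above a set limit, the mean inhibition across all tested compounds plus 3 SD, cut at about 34% in these data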;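 note: 0% = IFN-gamma with DMSO and 100% = IFN-gamma with 300 µM nifuroxazide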
PPC-1+TRAIL kill: compounds killing PPC-1 cancer cells with TRAIL present (potentiator screen, no TRAIL-free arm); 220,000 tested, 0.41% active; PPC-1 cells + TRAIL, ATPLite viability luminescence; cell killing (% activity), % at 4 µM or 5 µM; AID 1443;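 active = cell killing above 50% in the first pass at 4 µM, then a duplicate retest at 5 µM averaging 50% or more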;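 note: plate controls were cells with TRAIL plus DMSO for no effect and medium-only wells lacking cells for full effect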
C8 TRAIL sens: sensitizes caspase-8 expressing cells to TRAIL; NB7+C8 cells + TRAIL, ATPlite viability luminescence; inhibition (viability loss, TRAIL sensitization), % at 10 µM; 360,000 tested, 1% active; AID 624354;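 active = compounds causing at least 50% loss of cell viability in the single-dose screen, relative to plate controls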
STAT3 activator: activators of IL-6 induced STAT3 signaling; 190,000 tested, 0.91% active; activation (% of control), % at 5.6 µM; U3A cells, IL-6 STAT3-luciferase reporter, luminescence; 100% = signal with IL-6 EC80 alone;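 active = activation above the screen-wide mean of compound activation plus 3 SD, cut at about 130% in these data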;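 note: 0% = background luminescence of wells with medium and substrate only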
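Material: human STAT1-deficient U3A cells with stable STAT3-luciferase reporter / Probe or stimulus: IL-6 stimulus at 33 ng/mL final / Schedule: 1 h compound pre-exposure, 6 h IL-6 stimulation, 37 °C / Technique: luminescence / Read-out basis: percent of IL-6-only median luminescence / Control set: IL-6-only high control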
HSP90 confirm: HSP90 inhibition, confirmation assay; shares compounds with HSP90 inh; rabbit reticulocyte lysate, luciferase refolding luminescence, 3 h; inhibition, % at 5.9 µM; 2,300 tested, 64% active; AID 1846; in the data active = inhibition above about 18%;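 note: 0% = vehicle wells and 100% = reference inhibitor wells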
luciferase ctr: blocks native firefly luciferase in HSP90 counter-screen; 2,300 tested, 48% active; shares compounds with HSP90 inh; inhibition, % at 5.9 µM; purified native firefly luciferase, luminescence;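 active = inhibition above the mean inhibition of all tested sample wells plus 3 SD, cut at about 10% in these data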;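 note: 0% = DMSO with luciferase and 100% = wells lacking luciferase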
Target sequence (P08659 whole entry, looked up): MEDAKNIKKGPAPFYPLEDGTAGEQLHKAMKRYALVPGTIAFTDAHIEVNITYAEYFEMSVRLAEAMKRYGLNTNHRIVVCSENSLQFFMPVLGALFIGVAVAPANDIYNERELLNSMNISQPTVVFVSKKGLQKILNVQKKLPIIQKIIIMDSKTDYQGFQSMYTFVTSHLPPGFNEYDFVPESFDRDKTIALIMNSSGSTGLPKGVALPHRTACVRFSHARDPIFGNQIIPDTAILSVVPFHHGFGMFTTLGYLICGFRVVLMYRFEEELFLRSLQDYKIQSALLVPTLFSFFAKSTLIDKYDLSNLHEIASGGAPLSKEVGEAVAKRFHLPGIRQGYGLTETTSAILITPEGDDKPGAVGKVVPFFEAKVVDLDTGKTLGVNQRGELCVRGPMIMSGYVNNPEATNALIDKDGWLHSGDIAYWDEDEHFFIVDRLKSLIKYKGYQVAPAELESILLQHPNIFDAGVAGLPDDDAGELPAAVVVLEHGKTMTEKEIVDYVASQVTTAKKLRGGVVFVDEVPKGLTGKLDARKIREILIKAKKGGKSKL
* = called active by the depositor; x = not tested or not shown. This is a sample that favours compounds with a hit; in the whole collection about 2.3% have one here.

SMILES | STAT3 inh | HSP90 inh | STAT1 blocker | PPC-1+TRAIL kill | C8 TRAIL sens | STAT3 activator | HSP90 confirm | luciferase ctr
N#Cc1c(NC(=O)c2nc3ncccn3n2)sc2c1CCCCC2 | 1 | 65* | -5 | 12 | -4 | 101 | 78* | 28*
Cc1nccn1CC(O)COc1ccc([N+](=O)[O-])cc1 (centres undefined) | x | -2 | x | x | 8 | x | x | x
COC(=O)C1CCN(C(=O)c2ccc3nc(-c4cccc(OC)c4)oc3c2)CC1 | x | 51* | x | x | -8 | x | 63* | -10
COc1cc(NCc2ccccc2)c2ncn(C(C)C)c2c1 | x | x | x | x | -1 | x | x | x
O=C(N/C(=C\c1cccs1)C(=O)N1CCCCCC1)c1ccccc1 | 12 | 31* | 16 | 8 | 14 | 93 | -1 | -20
COc1ccc(NS(=O)(=O)c2cccc(C(=O)N3CCN(Cc4ccc5c(c4)OCO5)CC3)c2)cc1 | x | x | x | x | 11 | x | x | x
c1ccc(-c2cn3c(n2)-c2ccccc2C3)cc1 | 36 | 18* | -16 | 44 | 69* | 68 | 51* | 42*
Cc1cc(OCC(=O)N(Cc2ccco2)c2c(N)n(Cc3ccccc3)c(=O)[nH]c2=O)ccc1Cl | x | x | x | x | -2 | x | x | x
Cc1nc2ccccc2c2oc(C(=O)N3CCCC(C)C3)cc12 (centres undefined) | x | -6 | x | x | 2 | x | x | x
COC(=O)C1=C(CCc2ccccc2)NC(=O)NC1c1ccc(C#N)cc1 (centres undefined) | x | x | x | x | -2 | x | x | x
O=C(COC(=O)c1ccc(N2CCCC2=O)cc1)c1ccccc1 | x | 18* | x | x | -9 | x | 27* | -23
CC(O)CNc1ncnc2nc[nH]c12 (centres undefined) | 0 | -4 | 1 | 7 | 2 | 105 | x | x
COc1ccc(OC)c(C(=O)c2ccc(C(=O)c3cc(OC)ccc3OC)cc2)c1 | -4 | 0 | 1 | -10 | -13 | 104 | x | x
O=C(NC(=Nc1nc2ccccc2o1)NC(=O)c1ccccc1)c1ccccc1 | 20 | -2 | 5 | 9 | -16 | 86 | x | x
Cc1ccc(CN2C(=O)C[C@@H](NC(=O)OCC3c4ccccc4-c4ccccc43)C/C=C\C2c2ccc(C)cc2)cc1 (some centres undefined) | x | x | x | x | 21 | x | x | x
COc1ccc(-c2cc3nnc(-c4ccccc4)nc3s2)cc1 | 5 | 21* | -37 | 9 | 37 | 95 | 45* | 43*
CCOC(=O)Cc1csc(NC(=O)c2cc3ccccc3o2)n1 | 14 | 3 | -15 | 14 | 38 | 90 | x | x
C=CCSc1nnc(-c2ccccc2N=Cc2c(C)[nH]n(-c3ccccc3)c2=O)c(=O)[nH]1 | -14 | 22* | -7 | 24 | 3 | 110 | -4 | -8
Brc1ccc(-c2ncc3ccccn23)cc1 | x | 27* | x | 20 | 7 | x | 1 | -12
Oc1c(C=Nc2ccc(Cl)cn2)sc2ccccc12 | x | 24* | x | 5 | 44 | x | 42* | 18*
CN(C)c1cccc(C(=O)Nc2nc3ccccc3[nH]2)c1 | x | 25* | x | x | 83* | x | 56* | 39*
O=C(Cn1cc([N+](=O)[O-])cn1)N1CCN(c2ccccc2)CC1 | x | -5 | x | x | 11 | x | x | x
CCOc1ccc2c(c1)C(C)=CC(C)(C)N2S(=O)(=O)c1ccc(C)cc1 | -27 | 30* | 4 | 9 | -43 | 125 | 12 | 4
Cc1cc(-c2nnc(-c3cccc(Cl)c3)o2)no1 | x | -2 | x | 21 | 8 | x | x | x
O=C(Nc1cccc(C(=O)O)c1)Nc1cccc2ccccc12 | x | 19* | x | x | 12 | x | 32* | 15*
SMILES | STAT3 inh | HSP90 inh | STAT1 blocker | PPC-1+TRAIL kill | C8 TRAIL sens | STAT3 activator | HSP90 confirm | luciferase ctr
O=C(Nc1ccc(NC(=O)c2ccco2)nc1)c1cccc(F)c1 | x | 5 | x | x | 27 | x | x | x
Cc1ccc(Cn2c(SCCN3CCOCC3)nc3c2c(=O)n(C)c(=O)n3C)cc1 | 5 | 0 | 4 | -2 | -13 | 100 | x | x
Cc1ccccc1Nc1nc(-c2sc(NC(=O)c3ccc([N+](=O)[O-])cc3)nc2C)cs1 | 11 | 79* | -6 | -3 | x | 93 | 53* | -4
COc1cccc(NS(=O)(=O)c2cc3c(cc2C)NC(=O)CO3)c1 | x | -4 | x | x | -19 | x | x | x
CCN(CC)CCOCCn1c(C)ccc1C | x | x | x | x | -3 | x | x | x
CCOC(=O)c1sc(NC(=O)c2ccc(C)o2)nc1C | -1 | 45* | -25 | 35 | 39 | 107 | 44* | -14
O=C1N(c2ccccc2C(F)(F)F)O[C@]1(c1ccccc1)C1CCCC1 | x | x | x | x | -33 | x | x | x
O=C(OCCCN1CCCCC1)c1ccc(O)cc1 | -12 | -6 | 8 | 34 | -3 | 110 | x | x
